Results taken from ChEMBL document CHEMBL1136894, “New antituberculotics originated from salicylanilides with promising in vitro activity against atypical mycobacterial strains” (Bioorg Med Chem, 2009).
≈ marks a conversion by molar mass, not a printed value.

Legend:
[1] = test system: Mycobacterium tuberculosis; test: Antimycobacterial activity against Mycobacterium tuberculosis CNCTC My 331/88 after 14 days; assay type: functional; conditions: CNCTC My 331/88, 336 h
Summary of the method: (§1)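 Broth dilution in Sula semisynthetic medium, compounds added as DMSO solutions at 250, 125, 62, 32, 16, 8, 4, 2 and 1. Strains came from the Czech National Collection of Type Cultures; the M. tuberculosis inoculum was diluted 10^-3. Cultures were incubated at 37 °C, and MIC was read after 7, 14 and 21 days.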

[2] = test system: Mycobacterium tuberculosis; test: Antimycobacterial activity against Mycobacterium tuberculosis CNCTC My 331/88 after 21 days; assay type: functional; conditions: CNCTC My 331/88, 504 h; summary of the method: as §1
[3] = test system: Mycobacterium avium; test: Antimycobacterial activity against Mycobacterium avium CNCTC My 330/88 after 14 days; assay type: functional; conditions: CNCTC My 330/88, 336 h; summary of the method: as §1
[4] = test system: Mycobacterium avium; test: Antimycobacterial activity against Mycobacterium avium CNCTC My 330/88 after 21 days; assay type: functional; conditions: CNCTC My 330/88, 504 h; summary of the method: as §1
[5] = test system: Mycobacterium kansasii; test: Antimycobacterial activity against Mycobacterium kansasii CNCTC My 235/80 after 7 days; assay type: functional; conditions: CNCTC My 235/80, 168 h
Summary of the method: (§2)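 Compounds were added as DMSO solutions to Sula semisynthetic medium at 250, 125, 62, 32, 16, 8, 4, 2 and 1 µmol/L. Two M. kansasii strains were used: CNCTC My 235/80 and clinical isolate 6509/96, each with strain dilution 10^-4. Incubation was at 37 °C, and MIC was read at 7, 14 and 21 days.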

[6] = test system: Mycobacterium kansasii; test: Antimycobacterial activity against Mycobacterium kansasii CNCTC My 235/80 after 14 days; assay type: functional; conditions: CNCTC My 235/80, 336 h; summary of the method: as §2
[7] = test system: Mycobacterium kansasii; test: Antimycobacterial activity against Mycobacterium kansasii CNCTC My 235/80 after 21 days; assay type: functional; conditions: CNCTC My 235/80, 504 h; summary of the method: as §2
[8] = test system: Mycobacterium kansasii; test: Antimycobacterial activity against Mycobacterium kansasii isolate 6509/96 after 7 days; assay type: functional; conditions: isolate 6509/96, 168 h; summary of the method: as §2
[9] = test system: Mycobacterium kansasii; test: Antimycobacterial activity against Mycobacterium kansasii isolate 6509/96 after 14 days; assay type: functional; conditions: isolate 6509/96, 336 h; summary of the method: as §2
[10] = test system: Mycobacterium kansasii; test: Antimycobacterial activity against Mycobacterium kansasii isolate 6509/96 after 21 days; assay type: functional; conditions: isolate 6509/96, 504 h; summary of the method: as §2
[11] = Lipophilicity, log K by HPLC; assay type: physicochemical
Summary of the method: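 Capacity factors k were measured by RP-HPLC and log k was calculated from them.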

[12] = test system: HCT-8; test: Cytotoxicity against human HCT8 cells after 72 hrs by XTT assay; assay type: functional, cell-based; conditions: HCT-8, 72 h
Summary of the method: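 HCT-8 cells were grown in EMEM with 5% FBS at 37 °C under 5% CO2. They were harvested with trypsin, seeded at 2 × 10^5 cells/mL and left 24 h. Medium was then replaced with compound in DMSO. DMSO-only wells served as the viability control and 20% DMSO as the cytotoxic control. Reagent was added for 4 h and absorbance read at 450 nm. Triplicates; EC50 reported.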

[13] = Selectivity index, ratio of EC50 for human HCT8 cells to MIC for Mycobacterium tuberculosis CNCTC My 331/88; assay type: functional, HCT-8
Summary of the method: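 SI is EC50 in HCT-8 cells divided by the M. tuberculosis MIC. HCT-8 cells were grown in EMEM with 5% FBS at 37 °C under 5% CO₂, trypsinised and seeded at 2 × 10⁵ cells/mL. After 24 h the medium was replaced with compound in DMSO. Controls were DMSO alone and 20% DMSO. Absorbance was read at 450 nm 4 h after reagent addition, in triplicate.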

[14] = Stability assessed as half life in phosphate buffer at pH 7.4 by UV-visible spectroscopy; assay type: physicochemical
Summary of the method: (§3)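 Compound in methanolic solution (10 or 20 µL) was added to tempered 7 × 10^-2 M phosphate buffer (2 mL) at pH 7.4 or 5.5, 37 °C. The absorbance decrease at 224 nm was followed by UV/vis.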

[15] = Stability assessed as half life in phosphate buffer at pH 5.5 by UV-visible spectroscopy; assay type: physicochemical; summary of the method: as §3

Compound	MIC [1] [µM]	MIC [2] [µM]	MIC [3] [µM]	MIC [4] [µM]	MIC [5] [µM]	MIC [6] [µM]	MIC [7] [µM]	MIC [8] [µM]	MIC [9] [µM]	MIC [10] [µM]	log K [11]	EC50 [12] [µM]	Ratio [13]	half-life [14] [min]	half-life [15] [min]
CC(C)[C@H](NC(=O)OCc1ccccc1)C(=O)Oc1ccc(Cl)cc1C(=O)Nc1ccc(Br)cc1	4 (≈ 2.24 µg/mL)	4 (≈ 2.24 µg/mL)	8 (≈ 4.48 µg/mL)	16 (≈ 8.96 µg/mL)	4 (≈ 2.24 µg/mL)	8 (≈ 4.48 µg/mL)	8 (≈ 4.48 µg/mL)	8 (≈ 4.48 µg/mL)	8 (≈ 4.48 µg/mL)	8 (≈ 4.48 µg/mL)	0.9803	122	16.74	14.8	14.3
O=C(N[C@H](Cc1ccccc1)C(=O)Oc1ccc(Cl)cc1C(=O)Nc1ccc(Br)cc1)OCc1ccccc1	2 (≈ 1.22 µg/mL)	4 (≈ 2.43 µg/mL)	8 (≈ 4.86 µg/mL)	16 (≈ 9.73 µg/mL)	2 (≈ 1.22 µg/mL)	4 (≈ 2.43 µg/mL)	4 (≈ 2.43 µg/mL)	8 (≈ 4.86 µg/mL)	8 (≈ 4.86 µg/mL)	8 (≈ 4.86 µg/mL)	1.1267	35.5	10.61	34.3	32.5
CC(C)[C@@H](NC(=O)OCc1ccccc1)C(=O)Oc1ccc(Cl)cc1C(=O)Nc1cccc(Cl)c1	8 (≈ 4.12 µg/mL)	8 (≈ 4.12 µg/mL)	32 (≈ 16.5 µg/mL)	32 (≈ 16.5 µg/mL)	8 (≈ 4.12 µg/mL)	16 (≈ 8.25 µg/mL)	16 (≈ 8.25 µg/mL)	8 (≈ 4.12 µg/mL)	16 (≈ 8.25 µg/mL)	16 (≈ 8.25 µg/mL)	0.8954				
CC(C)[C@@H](NC(=O)OCc1ccccc1)C(=O)Oc1ccc(Cl)cc1C(=O)Nc1ccc(Br)cc1	2 (≈ 1.12 µg/mL)	4 (≈ 2.24 µg/mL)	16 (≈ 8.96 µg/mL)	16 (≈ 8.96 µg/mL)	4 (≈ 2.24 µg/mL)	8 (≈ 4.48 µg/mL)	8 (≈ 4.48 µg/mL)	8 (≈ 4.48 µg/mL)	8 (≈ 4.48 µg/mL)	8 (≈ 4.48 µg/mL)	0.9805	121	33.35	15	14.8
O=C(N[C@@H](Cc1ccccc1)C(=O)Oc1ccc(Cl)cc1C(=O)Nc1ccc(Br)cc1)OCc1ccccc1	4 (≈ 2.43 µg/mL)	8 (≈ 4.86 µg/mL)	16 (≈ 9.73 µg/mL)	16 (≈ 9.73 µg/mL)	4 (≈ 2.43 µg/mL)	8 (≈ 4.86 µg/mL)	8 (≈ 4.86 µg/mL)	16 (≈ 9.73 µg/mL)	16 (≈ 9.73 µg/mL)	16 (≈ 9.73 µg/mL)	1.1258				
C[C@H](NC(=O)OCc1ccccc1)C(=O)Oc1ccc(Cl)cc1C(=O)Nc1cccc(Cl)c1	4 (≈ 1.95 µg/mL)	8 (≈ 3.9 µg/mL)	32 (≈ 15.6 µg/mL)	62.5 (≈ 30.5 µg/mL)	16 (≈ 7.8 µg/mL)	16 (≈ 7.8 µg/mL)	16 (≈ 7.8 µg/mL)	8 (≈ 3.9 µg/mL)	16 (≈ 7.8 µg/mL)	16 (≈ 7.8 µg/mL)	0.6995				
C[C@H](NC(=O)OCc1ccccc1)C(=O)Oc1ccc(Cl)cc1C(=O)Nc1ccc(Cl)c(Cl)c1	2 (≈ 1.04 µg/mL)	4 (≈ 2.09 µg/mL)	16 (≈ 8.35 µg/mL)	32 (≈ 16.7 µg/mL)	4 (≈ 2.09 µg/mL)	4 (≈ 2.09 µg/mL)	8 (≈ 4.17 µg/mL)	8 (≈ 4.17 µg/mL)	16 (≈ 8.35 µg/mL)	16 (≈ 8.35 µg/mL)	0.9408				
CC(C)[C@@H](NC(=O)OCc1ccccc1)C(=O)Oc1cc(Cl)ccc1C(=O)Nc1ccc(Cl)cc1	4 (≈ 2.06 µg/mL)	4 (≈ 2.06 µg/mL)	8 (≈ 4.12 µg/mL)	16 (≈ 8.25 µg/mL)	4 (≈ 2.06 µg/mL)	8 (≈ 4.12 µg/mL)	8 (≈ 4.12 µg/mL)	4 (≈ 2.06 µg/mL)	8 (≈ 4.12 µg/mL)	8 (≈ 4.12 µg/mL)	0.8816	107	13.75	20.4	20.3
O=C(N[C@@H](Cc1ccccc1)C(=O)Oc1ccc(Cl)cc1C(=O)Nc1cccc(Cl)c1)OCc1ccccc1	16 (≈ 9.01 µg/mL)	16 (≈ 9.01 µg/mL)	32 (≈ 18 µg/mL)	62.5 (≈ 35.2 µg/mL)	32 (≈ 18 µg/mL)	32 (≈ 18 µg/mL)	32 (≈ 18 µg/mL)	32 (≈ 18 µg/mL)	32 (≈ 18 µg/mL)	32 (≈ 18 µg/mL)	1.0465				
